Key:
[1] = tested on: A549; assay: Growth inhibition of human A549 cells at 10 uM after 48 hrs by SRB assay relative to control; assay type: functional; conditions: A549, 48 h, read-out: GI
Outline: (§1)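 Primary SRB screen of every compound at a single concentration of 10 µM. Growth inhibition is expressed relative to control.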

[2] = tested on: PC-3; assay: Growth inhibition of human PC3 cells at 10 uM after 48 hrs by SRB assay relative to control; assay type: functional; conditions: PC-3, 48 h, read-out: GI; outline: as §1
[3] = tested on: HCT-116; assay: Growth inhibition of human HCT116 cells at 10 uM after 48 hrs by SRB assay relative to control; assay type: functional; conditions: HCT-116, 48 h, read-out: GI; outline: as §1
[4] = tested on: MCF7; assay: Growth inhibition of human MCF7 cells at 10 uM after 48 hrs by SRB assay relative to control; assay type: functional; conditions: MCF7, 48 h, read-out: GI; outline: as §1
[5] = tested on: MIA PaCa-2; assay: Growth inhibition of human MIAPaCa2 at 10 uM after 48 hrs by SRB assay relative to control; assay type: functional; conditions: MIA PaCa-2, 48 h, read-out: GI; outline: as §1
[6] = tested on: A549; assay: Cytotoxicity against human A549 cells assessed as reduction in cell viability after 48 hrs by SRB assay; assay type: functional, cell-based; conditions: A549, 48 h
Outline: (§2)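 SRB assay. Compounds active at 10 µM in the primary screen were retested at 1, 2.5 and 5 µM, and IC50 was calculated from these concentrations. The normal breast epithelial line fR2 was tested alongside the cancer lines.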

[7] = tested on: PC-3; assay: Cytotoxicity against human PC3 cells assessed as reduction in cell viability after 48 hrs by SRB assay; assay type: functional, cell-based; conditions: PC-3, 48 h; outline: as §2
[8] = tested on: HCT-116; assay: Cytotoxicity against human HCT116 cells assessed as reduction in cell viability after 48 hrs by SRB assay; assay type: functional, cell-based; conditions: HCT-116, 48 h; outline: as §2
[9] = tested on: MCF7; assay: Cytotoxicity against human MCF7 cells assessed as reduction in cell viability after 48 hrs by SRB assay; assay type: functional, cell-based; conditions: MCF7, 48 h; outline: as §2
[10] = tested on: MIA PaCa-2; assay: Cytotoxicity against human MIAPaCa2 cells assessed as reduction in cell viability after 48 hrs by SRB assay; assay type: functional, cell-based; conditions: MIA PaCa-2, 48 h; outline: as §2
[11] = Cytotoxicity against human FR2 cells assessed as reduction in cell viability after 48 hrs by SRB assay; assay type: cell-based; conditions: FR2, 48 h; outline: as §2
[12] = Selectivity index, ratio of IC50 for human FR2 cells to IC50 for human A549 cells; assay type: functional
Outline: (§3)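 Selectivity index is the IC50 in normal breast epithelial fR2 cells divided by the IC50 in each cancer line. All IC50 values come from the SRB assay.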

[13] = Selectivity index, ratio of IC50 for human FR2 cells to IC50 for human PC3 cells; assay type: functional; outline: as §3
[14] = Selectivity index, ratio of IC50 for human FR2 cells to IC50 for human HCT116 cells; assay type: functional; outline: as §3
[15] = Selectivity index, ratio of IC50 for human FR2 cells to IC50 for human MCF7 cells; assay type: functional; outline: as §3
[16] = Selectivity index, ratio of IC50 for human FR2 cells to IC50 for human MIAPaCa2 cells; assay type: functional; outline: as §3

Row | Structure (SMILES) | inhibition of growth at 10 µM [1] [%] | inhibition of growth at 10 µM [2] [%] | inhibition of growth at 10 µM [3] [%] | inhibition of growth at 10 µM [4] [%] | inhibition of growth at 10 µM [5] [%] | IC50 [6] [µM] | IC50 [7] [µM] | IC50 [8] [µM] | IC50 [9] [µM] | IC50 [10] [µM] | IC50 [11] [µM] | Ratio IC50 [12] | Ratio IC50 [13] | Ratio IC50 [14] | Ratio IC50 [15] | Ratio IC50 [16]
1 | C=C(C)[C@@H]1CC[C@]2(C(=O)O)CC[C@]3(C)[C@H](CC[C@@H]4[C@@]5(C)C/C(=C\c6ccsc6)C(=O)C(C)(C)[C@@H]5CC[C@]43C)[C@@H]12 | 95 | 82 | 91 | 92 | 76 | 3.9 | 6.7 | 5.1 | 2.9 | 5.3 | 20.7 | 5.317 | 3.095 | 4.066 | 7.151 | 3.913
2 | C=C(C)[C@@H]1CC[C@]2(C(=O)O)CC[C@]3(C)[C@H](CC[C@@H]4[C@@]5(C)C/C(=C\c6cccc7ccccc67)[C@H](O)C(C)(C)[C@@H]5CC[C@]43C)[C@@H]12 | 36 | 36 | 55 | 64 | 62 | > 10 | > 10 | 3.6 | 7.5 | 7.09 | 10 |  |  | 2.788 | 1.338 | 1.416
3 | C=C(C)[C@@H]1CC[C@]2(C(=O)O)CC[C@]3(C)[C@H](CC[C@@H]4[C@@]5(C)C/C(=C\c6ccc(F)c(Br)c6)C(=O)C(C)(C)[C@@H]5CC[C@]43C)[C@@H]12 | 89 | 71 | 89 | 85 | 82 | 3.9 | 8.02 | 5.8 | 7.07 | 6.9 | 47.2 | 12.09 | 5.881 | 8.132 | 6.671 | 6.836
4 | C=C(C)[C@@H]1CC[C@]2(C(=O)O)CC[C@]3(C)[C@H](CC[C@@H]4[C@@]5(C)C/C(=C\c6cccc(Br)c6)[C@H](O)C(C)(C)[C@@H]5CC[C@]43C)[C@@H]12 | 90 | 59 | 46 | 65 | 22 | 3.6 | 5.5 | > 10 | 8.06 | 14.4 | 15 | 4.16 | 2.72 |  | 1.86 | 1.041
5 | C=C(C)[C@@H]1CC[C@]2(C(=O)O)CC[C@]3(C)[C@H](CC[C@@H]4[C@@]5(C)C/C(=C\c6ccc(F)cc6)[C@H](O)C(C)(C)[C@@H]5CC[C@]43C)[C@@H]12 | 59 | 48 | 67 | 77 | 78 | 4 | > 10 | 1.5 | 1.18 | 1.21 | 14.4 | 3.6 |  | 9.62 | 12.22 | 8.702
6 | C=C(C)[C@@H]1CC[C@]2(C(=O)O)CC[C@]3(C)[C@H](CC[C@@H]4[C@@]5(C)C/C(=C\c6ccc(Br)o6)C(=O)C(C)(C)[C@@H]5CC[C@]43C)[C@@H]12 | 91 | 79 | 87 | 92 | 75 | 2.9 | 5.7 | 2.9 | 5.6 | 5.2 | 13.6 | 4.69 | 2.389 | 4.696 | 2.432 | 2.619
7 | C=C(C)[C@@H]1CC[C@]2(C(=O)O)CC[C@]3(C)[C@H](CC[C@@H]4[C@@]5(C)C/C(=C\c6ccc(OC)cc6)[C@H](O)C(C)(C)[C@@H]5CC[C@]43C)[C@@H]12 | 54 | 52 | 63 | 69 | 67 | 4.3 | 7.4 | 4.9 | 6.9 | 6.4 | 21.6 | 5.016 | 2.914 | 4.402 | 3.126 | 3.37

From ChEMBL document CHEMBL4052644, “Synthesis of novel benzylidene analogues of betulinic acid as potent cytotoxic agents” (Eur J Med Chem, 2017)
